From ChEMBL document CHEMBL1275408, “A chemical genomic screen in Saccharomyces cerevisiae reveals a role for diphthamidation of translation elongation factor 2 in inhibition of protein synthesis by sordarin” (2008)
Active and inactive are the calls of the source. The calls are words filed in the database; no cut-off is given here.

How the values were obtained:
[1] = system: Saccharomyces cerevisiae; experiment: Antifungal activity against Saccharomyces cerevisiae BY4741 harboring SHE2 YKL130C mutant gene by spectrophotometry; assay type: functional
In short: (§1)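 Haploid MATa BY4741 KanMX4 deletion strains pinned from frozen stocks into YPD + G418 (150 mg/liter), grown 3 days at 28°C to confluence, then pin-replicated into SC liquid with no drug or sordarin derivative GM193663 (2 ng/ml sensitivity; 62.5 ng/ml resistance). 28°C, OD595 read every 24 h for 5 days; growth scored relative to wild type on same plate and to untreated mutant.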

[2] = system: Saccharomyces cerevisiae; experiment: Antifungal activity against Saccharomyces cerevisiae BY4741 harboring DIA4 YHR011W mutant gene by spectrophotometry; assay type: functional
In short: (§2)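 Screen of BY4741 KanMX4 deletion strains pre-grown 3 days at 28°C in YPD with G418 (150 mg/liter), then pinned into liquid SC containing GM193663. The sensitivity screen used 2 ng/ml; the resistance screen used 62.5 ng/ml, with validation at 62.5, 125 and 500 ng/ml. OD595 was read every 24 h over 5 days at 28°C. Growth was scored relative to wild type and to drug-free controls. Retests were at least in duplicate.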

[3] = system: Saccharomyces cerevisiae; experiment: Antifungal activity against Saccharomyces cerevisiae BY4741 harboring MUP3 YHL036W mutant gene by spectrophotometry; assay type: functional; in short: as §1
[4] = system: Saccharomyces cerevisiae; experiment: Antifungal activity against Saccharomyces cerevisiae BY4741 harboring LYS14 YDR034C mutant gene by spectrophotometry; assay type: functional; in short: as §2
[5] = system: Saccharomyces cerevisiae; experiment: Antifungal activity against Saccharomyces cerevisiae BY4741 harboring CUE1 YMR264W mutant gene by spectrophotometry; assay type: functional; in short: as §2
[6] = system: Saccharomyces cerevisiae; experiment: Antifungal activity against Saccharomyces cerevisiae BY4741 harboring SEM1 YDR363W-A mutant gene by spectrophotometry; assay type: functional; in short: as §1
[7] = system: Saccharomyces cerevisiae; experiment: Antifungal activity against Saccharomyces cerevisiae BY4741 harboring DSK2 YMR276W mutant gene by spectrophotometry; assay type: functional; in short: as §2
[8] = system: Saccharomyces cerevisiae; experiment: Antifungal activity against Saccharomyces cerevisiae BY4741 harboring PRE9 YGR135W mutant gene by spectrophotometry; assay type: functional; in short: as §1
[9] = system: Saccharomyces cerevisiae; experiment: Antifungal activity against Saccharomyces cerevisiae BY4741 harboring FUN12 YAL035W mutant gene by spectrophotometry; assay type: functional; in short: as §2
[10] = system: Saccharomyces cerevisiae; experiment: Antifungal activity against Saccharomyces cerevisiae BY4741 harboring MSR1 YHR091C mutant gene by spectrophotometry; assay type: functional; in short: as §1
[11] = system: Saccharomyces cerevisiae; experiment: Antifungal activity against Saccharomyces cerevisiae BY4741 harboring MRPL24 YMR193W mutant gene by spectrophotometry; assay type: functional; in short: as §1
[12] = system: Saccharomyces cerevisiae; experiment: Antifungal activity against Saccharomyces cerevisiae BY4741 harboring MRP20 YDR405W mutant gene by spectrophotometry; assay type: functional; in short: as §2
[13] = system: Saccharomyces cerevisiae; experiment: Antifungal activity against Saccharomyces cerevisiae BY4741 harboring MRP21 YBL090W mutant gene by spectrophotometry; assay type: functional; in short: as §2
[14] = system: Saccharomyces cerevisiae; experiment: Antifungal activity against Saccharomyces cerevisiae BY4741 harboring RPS11A YDR025W mutant gene by spectrophotometry; assay type: functional; in short: as §1
[15] = system: Saccharomyces cerevisiae; experiment: Antifungal activity against Saccharomyces cerevisiae BY4741 harboring RPL1B YGL135W mutant gene by spectrophotometry; assay type: functional; in short: as §1
[16] = system: Saccharomyces cerevisiae; experiment: Antifungal activity against Saccharomyces cerevisiae BY4741 harboring DPH2 YKL191W mutant gene by spectrophotometry; assay type: functional; in short: as §2
[17] = system: Saccharomyces cerevisiae; experiment: Antifungal activity against Saccharomyces cerevisiae BY4741 harboring CNM67 YNL225C mutant gene assessed as reduction in fungal growth at 2 ng/ml by spectrophotometry; assay type: functional, organism-based
In short: (§3)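 Haploid BY4741 KanMX4 deletion strains pre-grown in YPD with G418 (150 mg/liter) for 3 days at 28°C. They were then pin-replicated into liquid SC with sordarin derivative GM193663 at 2 ng/ml, or without drug. Plates were incubated at 28°C and OD595 read every 24 h for 5 days. Growth was scored against wild type on the same plate and against the drug-free mutant. Hits were retested at least in duplicate.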

[18] = system: Saccharomyces cerevisiae; experiment: Antifungal activity against Saccharomyces cerevisiae BY4741 harboring ATP1 YBL099W mutant gene assessed as reduction in fungal growth at 2 ng/ml by spectrophotometry; assay type: functional, organism-based; in short: as §3
[19] = system: Saccharomyces cerevisiae; experiment: Antifungal activity against Saccharomyces cerevisiae BY4741 harboring deletion mutation in dph4 gene at 300 to 500 ng/ml after 24 hrs by liquid growth assay; assay type: functional
[20] = system: Saccharomyces cerevisiae; experiment: Antifungal activity against Saccharomyces cerevisiae BY4741 harboring deletion mutation in dph1 gene at 300 to 500 ng/ml after 24 hrs by liquid growth assay; assay type: functional
[21] = system: Saccharomyces cerevisiae; experiment: Antifungal activity against Saccharomyces cerevisiae BY4741 harboring deletion mutation in dph5 gene at 100 ng/ml by plate assay; assay type: functional, organism-based
In short: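 Spot test on solid SC glucose plates with or without 100 ng/ml sordarin. Drops of 10^5 cells plus 10-fold serial dilutions of each dph deletion strain were spotted alongside the parental strain. Plates were incubated at 28°C for 6 days and imaged every 24 h.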

[22] = system: Saccharomyces cerevisiae; experiment: Antifungal activity against Saccharomyces cerevisiae BY4741 harboring YLR125W mutation in unknown gene by spectrophotometry; assay type: functional
In short: (§4)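 Deletion strains from the nonessential haploid MATa BY4741 collection (KanMX4 replacement) were grown in YPD with G418 at 28°C for 3 days, then pinned into liquid SC with or without sordarin derivative GM193663 (2 ng/ml for sensitivity, 62.5 ng/ml for resistance). Cultures were kept at 28°C and read at OD595 every 24 h for 5 days. Growth was scored against wild type on the same plate and against the drug-free control. Hits were retested at least in duplicate.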

[23] = system: Saccharomyces cerevisiae; experiment: Antifungal activity against Saccharomyces cerevisiae BY4741 harboring YER184C mutation in unknown gene by spectrophotometry; assay type: functional; in short: as §4
[24] = system: Saccharomyces cerevisiae; experiment: Antifungal activity against Saccharomyces cerevisiae BY4741 harboring YDL062W mutation in unknown gene by spectrophotometry; assay type: functional; in short: as §1
[25] = system: Saccharomyces cerevisiae; experiment: Antifungal activity against Saccharomyces cerevisiae BY4741 harboring YDR042C mutation in unknown gene by spectrophotometry; assay type: functional; in short: as §4
[26] = system: Saccharomyces cerevisiae; experiment: Antifungal activity against Saccharomyces cerevisiae BY4741 harboring YDL063C mutation in unknown gene by spectrophotometry; assay type: functional; in short: as §1
[27] = system: Saccharomyces cerevisiae; experiment: Antifungal activity against Saccharomyces cerevisiae BY4741 harboring DLT1 YMR126C mutant gene by spectrophotometry; assay type: functional; in short: as §2
[28] = system: Saccharomyces cerevisiae; experiment: Antifungal activity against Saccharomyces cerevisiae BY4741 harboring YMR141C mutation in unknown gene by spectrophotometry; assay type: functional; in short: as §4
[29] = system: Saccharomyces cerevisiae; experiment: Antifungal activity against Saccharomyces cerevisiae BY4741 harboring YLR202C mutation in unknown gene by spectrophotometry; assay type: functional; in short: as §4
[30] = system: Saccharomyces cerevisiae; experiment: Antifungal activity against Saccharomyces cerevisiae BY4741 harboring YKL098W mutation in unknown gene by spectrophotometry; assay type: functional; in short: as §4
[31] = system: Saccharomyces cerevisiae; experiment: Antifungal activity against Saccharomyces cerevisiae BY4741 harboring YGR228W mutation in unknown gene by spectrophotometry; assay type: functional; in short: as §4
[32] = system: Saccharomyces cerevisiae; experiment: Antifungal activity against Saccharomyces cerevisiae BY4741 harboring FYV1 YDR024W mutant gene by spectrophotometry; assay type: functional; in short: as §2
[33] = system: Saccharomyces cerevisiae; experiment: Antifungal activity against Saccharomyces cerevisiae BY4741 harboring YDR008C mutation by spectrophotometry; assay type: functional; in short: as §1
[34] = system: Saccharomyces cerevisiae; experiment: Antifungal activity against Saccharomyces cerevisiae BY4741 harboring YCL042W mutation by spectrophotometry; assay type: functional; in short: as §1
[35] = system: Saccharomyces cerevisiae; experiment: Antifungal activity against Saccharomyces cerevisiae BY4741 harboring SCS22 YBL091C-A mutant gene by spectrophotometry; assay type: functional; in short: as §1
[36] = system: Saccharomyces cerevisiae; experiment: Antifungal activity against Saccharomyces cerevisiae BY4741 harboring MOH1 YBL049W mutant gene by spectrophotometry; assay type: functional; in short: as §2

**Q.** Which results are given for `CO[C@H]1[C@@H](O)[C@H](O)[C@H](OC[C@@]23C[C@@H]4[C@H](C)CC[C@H]4[C@@]4(C=O)CC2C=C(C(C)C)[C@@]34C(=O)O)O[C@@H]1C` [SORDARIN]?
**A.** MIC [1]: > 0.125 mg/L; MIC [2]: > 0.0625 mg/L; MIC [3]: > 0.5 mg/L; MIC [4]: > 0.5 mg/L; MIC [5]: > 0.0625 mg/L; MIC [6]: > 0.125 mg/L; MIC [7]: > 0.5 mg/L; MIC [8]: > 0.5 mg/L; MIC [9]: > 0.125 mg/L; MIC [10]: > 0.125 mg/L; MIC [11]: > 0.125 mg/L; MIC [12]: > 0.5 mg/L; MIC [13]: > 0.5 mg/L; MIC [14]: > 0.0625 mg/L; MIC [15]: > 0.5 mg/L; MIC [16]: > 0.5 mg/L; Activity [17]: Active; Activity [18]: Active; Activity [19]: 50%; Activity [20]: 50%; MIC [21]: inactive; MIC [22]: > 0.125 mg/L; MIC [23]: > 0.125 mg/L; MIC [24]: > 0.125 mg/L; MIC [25]: > 0.125 mg/L; MIC [26]: > 0.125 mg/L; MIC [27]: > 0.125 mg/L; MIC [28]: > 0.5 mg/L; MIC [29]: > 0.5 mg/L; MIC [30]: > 0.5 mg/L; MIC [31]: > 0.5 mg/L; MIC [32]: > 0.5 mg/L; MIC [33]: > 0.5 mg/L; MIC [34]: > 0.125 mg/L; MIC [35]: > 0.5 mg/L; MIC [36]: > 0.5 mg/L
